# Activity calls are given as the source filed them. The calls are words filed in the database; no cut-off is given here.
# Tests used:
# Histone deacetylase 1 = Histone deacetylase 1 (Homo sapiens, UniProt Q13547); assay: Inhibition of HDAC1 (unknown origin) using Fluor de Lys substrate by fluorescence assay relative to control; settings: read-out: IC50
# Histone deacetylase 3 = Histone deacetylase 3 (Homo sapiens, UniProt O15379); assay: Inhibition of HDAC3 (unknown origin) using Fluor de Lys substrate by fluorescence assay relative to control
# Method in brief: (§1)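 Recombinant HDAC isoform assays run by a contract lab. Compounds in DMSO, 10-dose IC50 mode, 3-fold serial dilution from 50 μM. Duplicate runs; IC50 from curve fitting.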
# [1] = molecular target: Histone deacetylase 5 (Homo sapiens) (UniProt Q9UQL6); assay: Inhibition of HDAC5 (unknown origin) using Fluor de Lys substrate by fluorescence assay relative to control; method in brief: as §1
# [2] = molecular target: Histone deacetylase 7 (Homo sapiens) (UniProt Q8WUI4); assay: Inhibition of HDAC7 (unknown origin) using Fluor de Lys substrate by fluorescence assay relative to control; method in brief: as §1
# HL-60 = assay: Antiproliferative activity against human HL60 assessed as reduction in cell viability measured after 72 hrs using alamar blue based fluorescence method; type: functional; settings: HL-60, 72 h
# Method in brief: (§2)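 Leukemia lines grown in IMDM with penicillin/streptomycin, HL-60 with 20% FBS and K562 with 10% FBS, at 37 °C, 5% CO2. Cells in 96-well plates exposed to drug for 72 h. Alamar blue (1 mM solution) added for 5–6 h, fluorescence read at 530/590 nm.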
# K562 = assay: Antiproliferative activity against human K562 assessed as reduction in cell viability measured after 72 hrs using alamar blue based fluorescence method; type: functional; settings: K562, 72 h; method in brief: as §2
# Homo sapiens = organism: Homo sapiens; assay: Selectivity index, ratio of IC50 of HDCA8 (unknown origin) to IC50 of HDCA1 (unknown origin)
# CCRF-CEM = assay: Growth inhibition of human CCRF-CEM cells assessed as cell growth inhibition at 10 uM incubated for 48 hrs by sulforhodamine B assay; type: functional; settings: read-out: GI
# SR = assay: Growth inhibition of human SR cells assessed as cell growth inhibition at 10 uM incubated for 48 hrs by sulforhodamine B assay; type: functional; settings: read-out: GI
# NCI-H322M = assay: Growth inhibition of human NCI-H322M assessed as cell growth inhibition at 10 uM incubated for 48 hrs by sulforhodamine B assay; type: functional; settings: read-out: GI
# COLO 205 = assay: Growth inhibition of human COLO205 cells assessed as cell growth inhibition at 10 uM incubated for 48 hrs by sulforhodamine B assay; type: functional; settings: COLO 205, 48 h, read-out: GI
# HCC 2998 = assay: Growth inhibition of human HCC2998 cells assessed as cell growth inhibition at 10 uM incubated for 48 hrs by sulforhodamine B assay; type: functional; settings: HCC 2998, 48 h, read-out: GI
# HCT-116 = assay: Growth inhibition of human HCT116 cells assessed as cell growth inhibition at 10 uM incubated for 48 hrs by sulforhodamine B assay; type: functional; settings: HCT-116, 48 h, read-out: GI
# KM12 = assay: Growth inhibition of human KM12 cells assessed as cell growth inhibition at 10 uM incubated for 48 hrs by sulforhodamine B assay; type: functional; settings: KM12, 48 h, read-out: GI
# SF-268 = assay: Growth inhibition of human SF268 cells assessed as cell growth inhibition at 10 uM incubated for 48 hrs by sulforhodamine B assay; type: functional; settings: SF-268, 48 h, read-out: GI
# DU-145 = assay: Growth inhibition of human DU145 cells assessed as cell growth inhibition at 10 uM incubated for 48 hrs by sulforhodamine B assay; type: functional; settings: DU-145, 48 h, read-out: GI
# TK-10 = assay: Growth inhibition of human TK10 cells assessed as cell growth inhibition at 10 uM incubated for 48 hrs by sulforhodamine B assay; type: functional; settings: TK-10, 48 h, read-out: GI
# ACHN = assay: Growth inhibition of human ACHN cells assessed as cell growth inhibition at 10 uM incubated for 48 hrs by sulforhodamine B assay; type: functional; settings: read-out: GI
# SF-295 = assay: Growth inhibition of human SF295 cells assessed as cell growth inhibition at 10 uM incubated for 48 hrs by sulforhodamine B assay; type: functional; settings: SF-295, 48 h, read-out: GI
# SF-539 = assay: Growth inhibition of human SF539 cells assessed as cell growth inhibition at 10 uM incubated for 48 hrs by sulforhodamine B assay; type: functional; settings: SF-539, 48 h, read-out: GI
# SNB-19 = assay: Growth inhibition of human SNB19 cells assessed as cell growth inhibition at 10 uM incubated for 48 hrs by sulforhodamine B assay; type: functional; settings: SNB-19, 48 h, read-out: GI
# SK-MEL-2 = assay: Growth inhibition of human SK-MEL-2 cells assessed as cell growth inhibition at 10 uM incubated for 48 hrs by sulforhodamine B assay; type: functional; settings: SK-MEL-2, 48 h, read-out: GI
# OVCAR-3 = assay: Growth inhibition of human OVCAR3 cells assessed as cell growth inhibition at 10 uM incubated for 48 hrs by sulforhodamine B assay; type: functional; settings: OVCAR-3, 48 h, read-out: GI
# OVCAR-8 = assay: Growth inhibition of human OVCAR8 cells assessed as cell growth inhibition at 10 uM incubated for 48 hrs by sulforhodamine B assay; type: functional; settings: OVCAR-8, 48 h, read-out: GI
# [3] = Metabolic stability in dog liver microsomes assessed as internal clearance at 1 uM preincubated for 10 mins followed by NADPH addition measured upto 60 mins by LC-MS/MS analysis; type: ADME, Canis lupus familiaris, Microsome; settings: read-out: CLH
# Method in brief: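 Liver microsomes from male SD rat, dog or human at 0.5 mg/mL in 100 mM potassium phosphate pH 7.4 with 1 μM compound. Prewarmed 37 °C 10 min, started with 1 mM NADPH. Stopped at 0, 5, 10, 20, 40, 60 min with cold methanol containing glibenclamide internal standard; supernatant by LC–MS/MS; T1/2 and CLint derived.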
# [4] = Volume of distribution at steady state in Sprague-Dawley rat at 1 mg/kg, iv by LC-MS/MS analysis; type: ADME, organism-based; settings: in vivo, read-out: Vdss
# Method in brief: (§3)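 Male SD rats (199-214 g), three per route, single dose 1 mg/kg iv or 10 mg/kg po. Jugular blood (~200 μL) into heparinized tubes at set times; plasma by centrifugation, protein precipitation with acetonitrile containing verapamil and glibenclamide; drug measured by LC-MS/MS.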
# [5] = AUC (0 to t) in Sprague-Dawley rat at 1 mg/kg, iv by LC-MS/MS analysis; type: ADME, organism-based; settings: in vivo
# [6] = AUC (0 to infinity) in Sprague-Dawley rat at 10 mg/kg, po by LC-MS/MS analysis; type: ADME, organism-based; set-up: dose 10 mg/kg, time infinity, route oral; settings: in vivo
# Method in brief: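 Male SD rats, 199-214 g, three per route. Single iv dose of 1 mg/kg or oral dose of 10 mg/kg. About 200 μL blood drawn from the jugular vein into heparinized tubes at set times, then spun to plasma. 30 μL plasma precipitated with CH3CN containing verapamil and glibenclamide as internal standards. Plasma drug level measured by LC-MS/MS.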
# [7] = Terminal half life in Sprague-Dawley rat at 10 mg/kg, po by LC-MS/MS analysis; type: ADME, organism-based; settings: in vivo, read-out: beta t1/2 (converted); method in brief: as §3
# Sequence of Histone deacetylase 1 (Q13547 whole entry): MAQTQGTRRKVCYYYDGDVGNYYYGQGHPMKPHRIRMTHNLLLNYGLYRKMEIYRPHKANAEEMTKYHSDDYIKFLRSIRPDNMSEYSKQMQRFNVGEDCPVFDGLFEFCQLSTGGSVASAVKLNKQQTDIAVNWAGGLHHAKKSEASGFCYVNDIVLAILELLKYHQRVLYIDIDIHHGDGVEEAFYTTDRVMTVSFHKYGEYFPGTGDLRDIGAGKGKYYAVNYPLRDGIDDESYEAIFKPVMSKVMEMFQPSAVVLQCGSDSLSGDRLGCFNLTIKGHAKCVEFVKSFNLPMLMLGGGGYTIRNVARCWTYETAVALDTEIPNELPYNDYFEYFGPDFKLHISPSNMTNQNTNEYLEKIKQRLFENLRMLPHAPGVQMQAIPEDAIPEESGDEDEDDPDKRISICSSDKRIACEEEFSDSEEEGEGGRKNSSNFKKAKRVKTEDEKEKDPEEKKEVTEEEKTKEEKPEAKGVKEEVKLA
# Sequence of Histone deacetylase 7 (Homo sapiens) (Q8WUI4 whole entry): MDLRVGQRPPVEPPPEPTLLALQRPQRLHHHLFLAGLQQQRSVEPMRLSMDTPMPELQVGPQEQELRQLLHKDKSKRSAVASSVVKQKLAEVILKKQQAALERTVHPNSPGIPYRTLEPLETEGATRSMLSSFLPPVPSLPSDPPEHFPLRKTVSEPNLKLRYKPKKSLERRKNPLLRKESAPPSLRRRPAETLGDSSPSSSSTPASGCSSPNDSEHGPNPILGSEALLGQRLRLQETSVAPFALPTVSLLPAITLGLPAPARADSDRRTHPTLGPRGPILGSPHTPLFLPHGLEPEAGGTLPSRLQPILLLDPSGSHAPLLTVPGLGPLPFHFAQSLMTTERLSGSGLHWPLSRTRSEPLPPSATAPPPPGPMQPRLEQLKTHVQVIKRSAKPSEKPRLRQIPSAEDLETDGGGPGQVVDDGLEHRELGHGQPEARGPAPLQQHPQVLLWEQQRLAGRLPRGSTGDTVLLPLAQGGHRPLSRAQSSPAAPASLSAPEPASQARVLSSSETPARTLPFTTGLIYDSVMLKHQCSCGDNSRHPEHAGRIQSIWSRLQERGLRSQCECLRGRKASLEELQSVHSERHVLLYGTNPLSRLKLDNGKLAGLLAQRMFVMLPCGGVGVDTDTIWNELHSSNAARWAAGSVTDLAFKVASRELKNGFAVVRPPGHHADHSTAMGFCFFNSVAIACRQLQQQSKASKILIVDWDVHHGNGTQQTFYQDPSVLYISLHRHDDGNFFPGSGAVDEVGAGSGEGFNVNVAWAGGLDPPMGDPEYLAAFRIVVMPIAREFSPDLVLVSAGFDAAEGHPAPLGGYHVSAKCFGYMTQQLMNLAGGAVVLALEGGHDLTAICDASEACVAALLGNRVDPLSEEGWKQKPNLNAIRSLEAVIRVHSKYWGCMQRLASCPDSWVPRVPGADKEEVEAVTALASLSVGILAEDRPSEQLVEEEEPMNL
# Sequence of Histone deacetylase 3 (O15379 whole entry, canonical isoform): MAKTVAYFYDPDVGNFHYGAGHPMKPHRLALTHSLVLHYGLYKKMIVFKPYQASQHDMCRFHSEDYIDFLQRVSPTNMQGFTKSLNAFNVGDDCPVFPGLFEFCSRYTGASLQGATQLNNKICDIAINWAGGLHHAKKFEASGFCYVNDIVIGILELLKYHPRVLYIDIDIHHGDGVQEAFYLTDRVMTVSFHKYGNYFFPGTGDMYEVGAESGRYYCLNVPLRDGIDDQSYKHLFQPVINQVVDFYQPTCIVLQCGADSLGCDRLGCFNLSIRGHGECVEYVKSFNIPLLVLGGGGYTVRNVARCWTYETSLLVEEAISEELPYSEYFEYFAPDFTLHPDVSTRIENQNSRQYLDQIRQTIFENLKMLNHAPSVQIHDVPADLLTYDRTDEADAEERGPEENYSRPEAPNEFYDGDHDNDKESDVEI
# Sequence of Histone deacetylase 5 (Homo sapiens) (Q9UQL6 whole entry): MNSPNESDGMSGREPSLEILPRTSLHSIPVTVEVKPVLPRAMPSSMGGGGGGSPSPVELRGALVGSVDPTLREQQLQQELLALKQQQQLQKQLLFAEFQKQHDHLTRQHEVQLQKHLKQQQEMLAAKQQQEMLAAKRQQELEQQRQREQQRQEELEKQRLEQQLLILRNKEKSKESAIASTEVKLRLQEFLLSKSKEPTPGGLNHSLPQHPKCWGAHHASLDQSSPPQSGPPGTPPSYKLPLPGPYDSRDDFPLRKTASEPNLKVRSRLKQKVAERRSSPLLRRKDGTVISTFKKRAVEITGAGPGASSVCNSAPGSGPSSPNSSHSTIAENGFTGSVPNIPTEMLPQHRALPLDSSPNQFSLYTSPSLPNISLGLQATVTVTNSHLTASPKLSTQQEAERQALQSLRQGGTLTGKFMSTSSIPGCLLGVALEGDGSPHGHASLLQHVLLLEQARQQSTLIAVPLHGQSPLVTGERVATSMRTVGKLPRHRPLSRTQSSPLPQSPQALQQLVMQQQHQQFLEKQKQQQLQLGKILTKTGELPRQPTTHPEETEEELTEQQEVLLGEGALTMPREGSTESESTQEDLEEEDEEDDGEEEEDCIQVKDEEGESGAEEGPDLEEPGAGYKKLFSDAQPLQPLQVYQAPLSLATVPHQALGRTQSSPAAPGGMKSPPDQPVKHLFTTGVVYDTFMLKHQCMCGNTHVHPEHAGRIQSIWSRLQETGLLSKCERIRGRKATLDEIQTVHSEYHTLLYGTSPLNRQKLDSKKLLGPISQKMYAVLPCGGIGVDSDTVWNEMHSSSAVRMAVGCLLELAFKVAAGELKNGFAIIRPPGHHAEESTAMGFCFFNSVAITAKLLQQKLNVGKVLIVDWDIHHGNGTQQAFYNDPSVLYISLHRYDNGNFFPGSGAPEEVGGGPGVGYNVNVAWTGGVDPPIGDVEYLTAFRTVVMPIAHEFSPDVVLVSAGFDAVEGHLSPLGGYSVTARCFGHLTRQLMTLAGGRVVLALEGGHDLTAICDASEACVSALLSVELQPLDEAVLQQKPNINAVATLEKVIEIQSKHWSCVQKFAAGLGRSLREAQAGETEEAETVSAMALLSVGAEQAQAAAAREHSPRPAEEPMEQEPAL
structure (smiles),measurement,setting,value
Nc1cc(F)ccc1NC(=O)c1ccc(CNC(=O)/C=C2\NC(=O)c3ccccc32)cc1,IC50,Histone deacetylase 1,65.1 nM
same,IC50,Histone deacetylase 3,112 nM
same,inhibition,[1],inactive
same,inhibition,[2],inactive
same,IC50,HL-60,373 nM
same,IC50,K562,193 nM
same,Ratio IC50,Homo sapiens,17
same,inhibition of growth at 10 µM,CCRF-CEM,84.5%
same,inhibition of growth at 10 µM,SR,57.6%
same,inhibition of growth at 10 µM,NCI-H322M,14.2%
same,inhibition of growth at 10 µM,COLO 205,27.8%
same,inhibition of growth at 10 µM,HCC 2998,20.4%
same,inhibition of growth at 10 µM,HCT-116,73.3%
same,inhibition of growth at 10 µM,KM12,26.9%
same,inhibition of growth at 10 µM,SF-268,36%
same,inhibition of growth at 10 µM,DU-145,13%
same,inhibition of growth at 10 µM,TK-10,72.3%
same,inhibition of growth at 10 µM,ACHN,15%
same,inhibition of growth at 10 µM,SF-295,16.2%
same,inhibition of growth at 10 µM,SF-539,44.8%
same,inhibition of growth at 10 µM,SNB-19,13.6%
same,inhibition of growth at 10 µM,SK-MEL-2,52%
same,inhibition of growth at 10 µM,OVCAR-3,42%
same,inhibition of growth at 10 µM,OVCAR-8,55.9%
same,microsomal CLint at 1 µM,[3],6.92 µL/min/mg
same,Vd,[4],0.493 L/kg
same,AUC(0-t),[5],781 ng·h/mL
same,AUC(0-inf),[6],1740 ng·h/mL
same,half-life,[7],1.3 h

# — ChEMBL document CHEMBL4387704, “Design, synthesis and biological evaluation of novel isoindolinone derivatives as potent histone deacetylase inhibitors” (Eur J Med Chem, 2019)
